Activity calls are given as the source filed them. The rule behind the calls is not given here.
Legend:
[1] = Antiproliferative activity against human KB-3-1 cells by MTT assay; type: functional, cell-based
Method in brief: (§1)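 Cells kept in supplier-recommended media at 37 °C, 10% CO2. Serial dilutions added to a cell suspension (50,000 per mL) and incubated 5 d alongside blank and solvent controls. MTT then added to 0.5 mg mL^-1 final for 2 h, and formazan precipitate collected by centrifugation. Run as two parallel experiments; activity taken as mean relative to controls set at 100%.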

[2] = tested on: L929; assay: Antiproliferative activity against mouse L929 cells by MTT assay; type: functional, cell-based; method in brief: as §1
[3] = tested on: L929; assay: Effect on microtubule polymerization in mouse L929 cells at 3 ng/ml by impedance profiling; type: cell-based
Method in brief: (§2)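 L-929 mouse fibroblasts were cultured at 37 °C and 10% CO₂ in supplier-recommended medium. Cells were exposed to compound, with methanol-only controls, and impedance was recorded over time. The time-dependent impedance curves served as a mode-of-action fingerprint and were compared statistically, by cluster analysis, with curves from a panel of reference compounds, including microtubule-interfering agents.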

[4] = tested on: L929; assay: Effect on spindle formation in mouse L929 cells at 3 ng/ml by impedance profiling; type: cell-based; method in brief: as §2
[5] = tested on: PtK2; assay: Effect on chromosme distribution in Potorous tridactylus PtK2 cells at 4 ug/ml for overnight incubation by DAPI staining analysis; type: functional, cell-based
Method in brief: (§3)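 PtK2 cells on glass coverslips incubated overnight with compound or with methanol only. For alpha-tubulin staining, fixed in cold (-20 °C) MeOH/acetone (1:1) for 10 min, then probed with primary antibody. DNA counterstained. Microtubular network, mitotic spindles and chromosome distribution assessed by fluorescence microscopy.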

[6] = molecular target: Tubulin (Sus scrofa) (UniProt P02554+P02550); assay: Inhibition of porcine tubulin polymerization at 500 ug/ml by fluorescence analysis; type: protein assay
Sequence of Tubulin (Sus scrofa) (P02550 whole entry, looked up): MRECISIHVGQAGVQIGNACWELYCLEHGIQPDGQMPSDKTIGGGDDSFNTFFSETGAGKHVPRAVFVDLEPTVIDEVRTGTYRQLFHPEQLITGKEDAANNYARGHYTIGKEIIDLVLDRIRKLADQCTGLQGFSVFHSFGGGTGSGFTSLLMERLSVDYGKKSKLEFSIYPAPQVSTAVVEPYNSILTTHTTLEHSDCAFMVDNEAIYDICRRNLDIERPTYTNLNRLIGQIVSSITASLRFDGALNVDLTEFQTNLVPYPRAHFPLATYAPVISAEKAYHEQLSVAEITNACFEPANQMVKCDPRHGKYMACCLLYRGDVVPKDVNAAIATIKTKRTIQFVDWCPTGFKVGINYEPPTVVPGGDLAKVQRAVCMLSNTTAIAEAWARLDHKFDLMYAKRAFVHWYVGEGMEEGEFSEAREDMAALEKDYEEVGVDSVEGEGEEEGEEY
Sequence of Tubulin (Sus scrofa) (P02554 whole entry, looked up): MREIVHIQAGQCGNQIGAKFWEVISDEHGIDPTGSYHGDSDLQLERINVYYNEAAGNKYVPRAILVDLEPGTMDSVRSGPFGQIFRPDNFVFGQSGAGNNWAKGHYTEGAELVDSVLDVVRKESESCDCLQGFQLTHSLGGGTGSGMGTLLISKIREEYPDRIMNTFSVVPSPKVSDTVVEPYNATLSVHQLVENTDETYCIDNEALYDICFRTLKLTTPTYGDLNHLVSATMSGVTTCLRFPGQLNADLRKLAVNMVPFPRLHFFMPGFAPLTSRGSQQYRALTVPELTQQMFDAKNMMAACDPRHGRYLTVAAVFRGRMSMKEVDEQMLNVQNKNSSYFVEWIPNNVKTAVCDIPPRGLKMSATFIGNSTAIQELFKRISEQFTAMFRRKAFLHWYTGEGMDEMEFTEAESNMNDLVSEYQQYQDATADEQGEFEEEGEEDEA
Method in brief: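 Porcine tubulin (kit master mix with buffer, glycerol and GTP) mixed with compound at a 5:50 volume ratio. Placed at once in a fluorimeter at 37 °C. Polymerization followed by incorporation of a fluorescent reporter, read at 460 nm (excitation 340 nm) for about 1 h. Methanol and nocodazole served as controls.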

[7] = tested on: PtK2; assay: Effect on F-actin cytoskeleton in Potorous tridactylus PtK2 cells at 3 ug/ml for overnight incubation by DAPI staining analysis; type: cell-based
Method in brief: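 PtK2 cells grown on glass coverslips and exposed to compound overnight, with methanol-only controls. Fixed in 3.7% formalin for 10 min, permeabilized with 0.1% Triton X-100 for 5 min, then stained with Alexa Fluor 488 phalloidin (1:100) for 1 h. F-actin (green) and DNA (blue) examined by fluorescence microscopy.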

[8] = Cytotoxicity against Potorous tridactylus PtK2 cells by MTT assay; type: functional, cell-based; method in brief: as §1
[9] = tested on: L929; assay: Effect on microtubule polymerization in mouse L929 cells at 0.4 ug/ml by impedance profiling; type: cell-based
Method in brief: (§4)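 L-929 cell cultures incubated with compound while impedance was recorded over time. The time-dependent impedance curves served as a mode-of-action fingerprint and were compared statistically, by cluster analysis, against curves from a set of reference compounds. Controls received methanol.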

[10] = tested on: L929; assay: Effect on spindle formation in mouse L929 cells at 0.4 ug/ml by impedance profiling; type: cell-based; method in brief: as §4
[11] = tested on: PtK2; assay: Effect on mitotic spindle in Potorous tridactylus PtK2 cells at 4 ug/ml for overnight incubation by DAPI staining analysis; type: functional, cell-based; method in brief: as §3
[12] = tested on: PtK2; assay: Effect on microtubular network in Potorous tridactylus PtK2 cells at 4 ug/ml for overnight incubation by DAPI staining analysis; type: functional, cell-based; method in brief: as §3

Structure (SMILES) | IC50 [1] | IC50 [2] | also measured
CC(C)(C)[Si](O[C@H]1C[C@H]2CC(=O)C[C@H]2C1)(c1ccccc1)c1ccccc1 | > 40 µg/mL | > 40 µg/mL | 
C=CC[C@@H]1[C@H]2CC(=O)[C@H](CC=C)[C@H]2C[C@H]1O | > 40 µg/mL | > 40 µg/mL | 
CC1(C)COC2(CC[C@@H]3[C@@H](O)[C@H](O)C[C@@H]32)OC1 | > 40 µg/mL | > 40 µg/mL | 
CC(C)(C)[Si](OC1CCCCC1)(c1ccccc1)c1ccccc1 | 7.5 µg/mL | 40 µg/mL | 
Cc1ccc(S(=O)(=O)N/N=C2/C[C@@H]3CC4(C[C@@H]3C2)OCC(C)(C)CO4)cc1 | > 40 µg/mL | > 40 µg/mL | 
C1COC2(CC[C@@H]3[C@H]4O[C@H]4C[C@@H]32)O1 |  | > 40 µg/mL | 
C=C1C[C@@H]2CC3(C[C@@H]2C1)OCC(C)(C)CO3 | > 40 µg/mL | > 40 µg/mL | 
CC(C)(C)[Si](OC1CCCCCC1)(c1ccccc1)c1ccccc1 | 6.2 µg/mL | 40 µg/mL | 
C[C@H]1C(=O)C[C@]2(C)CC3(C[C@]12C)OCC(C)(C)CO3 |  | > 150 µM | 
O=C1C[C@@H]2C[C@H](O)C[C@@H]2C1 | > 40 µg/mL | > 40 µg/mL | 
CC(C)(C)[Si](O[C@H]1[C@H]2CCC3(OCCO3)[C@H]2C[C@@H]1O)(c1ccccc1)c1ccccc1 |  | 38.8 µM | 
O=C1CC(CCCCO)[C@H]2CCC3(OCCO3)[C@@H]12 (stereo partly drawn) | > 40 µg/mL | > 40 µg/mL | 
CC1(C)COC2(C[C@H]3C[C@H](O)C[C@H]3C2)OC1 | > 40 µg/mL | > 40 µg/mL | 
CC(C)(C)[Si](C)(C)OC1CCCC2C1C(=O)[C@H]1CC(Br)C3(OCCO3)[C@@H]21 (stereo partly drawn) | > 40 µg/mL | 32 µg/mL | 
C=CC[C@@H]1[C@H]2C=C[C@H](C)[C@H]2C[C@H]1O[Si](c1ccccc1)(c1ccccc1)C(C)(C)C | > 96 µM | 20.4 µM | 
C[C@@H]1[C@H]2CC(=O)[C@H](C)[C@H]2C[C@H]1O[Si](c1ccccc1)(c1ccccc1)C(C)(C)C | 15.2 µM | 7.4 µM | 
C[C@@H]1[C@H](O)C[C@]2(C)CC3(C[C@]12C)OCC(C)(C)CO3 |  | > 150 µM | 
O=C1CC[C@H]2[C@@H]1CCC21OCCO1 | > 40 µg/mL | > 40 µg/mL | 
C=CC[C@@H]1[C@H]2CC(=O)[C@H](C)[C@H]2C[C@H]1O[Si](c1ccccc1)(c1ccccc1)C(C)(C)C | 16 µM | 32.4 µM | 

Structure (SMILES) | IC50 [1] | IC50 [2] | also measured
C=CC[C@@H]1[C@H]2C/C(=N\NS(=O)(=O)c3ccc(C)cc3)[C@H](C)[C@H]2C[C@H]1O[Si](c1ccccc1)(c1ccccc1)C(C)(C)C | 13.3 µM | 20 µM | 
CC(C)=CC[C@@H]1C(=O)C[C@H]2C[C@@H](O[Si](c3ccccc3)(c3ccccc3)C(C)(C)C)[C@H](C)[C@H]21 | 21.7 µM | 5.6 µM | 
C=CC[C@@H]1C(=O)C[C@H]2C[C@@H](O[Si](c3ccccc3)(c3ccccc3)C(C)(C)C)[C@H](C)[C@H]21 | 16.2 µM | 5.1 µM | 
CCC(=O)O[C@@H]1C[C@@H]2CC3(C[C@@H]2C1)OCC(C)(C)CO3 | > 142 µM | > 142 µM | 
CC(C)(C)[Si](OC1CCCC1)(c1ccccc1)c1ccccc1 |  | 61.6 µM | 
O=C1C2C(O)CCCC2[C@H]2[C@@H]1CC(Br)C21OCCO1 (stereo partly drawn) | 10 µg/mL | 22 µg/mL | 
O=C1C[C@@H]2C[C@@H](O)C[C@@H]2C1 | > 40 µg/mL | > 40 µg/mL | 
C=CC[C@@H]1[C@@H]2[C@@H](CC(=O)[C@H]2C)C[C@H]1O[Si](c1ccccc1)(c1ccccc1)C(C)(C)C | 20.3 µM | 16.2 µM | 
C=CC[C@@H]1[C@@H]2[C@H](C[C@H]1O[Si](c1ccccc1)(c1ccccc1)C(C)(C)C)[C@@H](C)C(=O)[C@H]2C | 7.9 µg/mL | 5.8 µg/mL | 
C[C@@H]1[C@H](O[Si](c2ccccc2)(c2ccccc2)C(C)(C)C)C[C@]2(C)CC3(C[C@]12C)OCC(C)(C)CO3 |  | 11.8 µM | 
CC(C)(C)[Si](C)(C)OC1CCCC2C1C(O)[C@H]1CC(Br)C3(OCCO3)[C@@H]21 (stereo partly drawn) | 14 µg/mL | 15 µg/mL | 
CC(C)(C)[Si](O[C@@H]1[C@H]2CCC3(OCCO3)[C@H]2C[C@H]1O)(c1ccccc1)c1ccccc1 |  | 41 µM | 
CC1(C)COC2(C[C@H]3C[C@@H](CO)C[C@H]3C2)OC1 | > 40 µg/mL | > 40 µg/mL | 
O=CCCCC1CC(=O)[C@H]2[C@@H]1CCC21OCCO1 (stereo partly drawn) | > 40 µg/mL | > 40 µg/mL | 
CC1(C)COC2(C[C@@H]3CC=C[C@@H]3C2)OC1 | > 40 µg/mL | > 40 µg/mL | 
CCCC(=O)OCN(C(=O)[C@@H](NC(=O)[C@H]1CCCCN1C)[C@@H](C)CC)[C@H](C[C@@H](OC(C)=O)c1nc(C(=O)N[C@@H](Cc2ccc(O)cc2)C[C@H](C)C(=O)O)cs1)C(C)C |  |  | Activity [3]: Active; Activity [4]: Active
CC(C)(C)[Si](C)(C)OC1CCCC1 | > 200 µM | > 200 µM | 
C=CCC[C@H]1CC(=O)[C@@H]2C=CC(=O)[C@H]12 (racemic) | 16.3 µM | 20 µM | 
BrC1C[C@H]2[C@H](CC(Br)C23OCCO3)C12CCCC2 (stereo partly drawn) | > 40 µg/mL | > 40 µg/mL | 

Structure (SMILES) | IC50 [1] | IC50 [2] | also measured
C[C@H]1[C@H](O)C[C@]2(C)CC3(C[C@]12C)OCC(C)(C)CO3 |  | > 150 µM | 
O=C1C=C(CCCCOCc2ccccc2)[C@H]2CCC3(OCCO3)[C@@H]12 | > 40 µg/mL | > 40 µg/mL | 
Cc1cc(C)c(O[C@@H]2C[C@@H]3CC4(C[C@@H]3C2)OCC(C)(C)CO4)c(C)c1 | > 40 µg/mL | > 40 µg/mL | 
CC(C)=CC[C@H]1C(=O)C[C@@H]2[C@@H](C)[C@H](O[Si](c3ccccc3)(c3ccccc3)C(C)(C)C)C[C@@H]21 | 28.2 µM | 23.9 µM | 
C=CC[C@H]1C(=O)C[C@@H]2[C@@H](C)[C@H](O[Si](c3ccccc3)(c3ccccc3)C(C)(C)C)C[C@@H]21 | 6.9 µM | 17.8 µM | 
C=CC[C@@H]1[C@@H]2[C@@H](CC(=O)[C@H]2CC=C)C[C@H]1O | > 40 µg/mL | > 40 µg/mL | 
C[C@H]1[C@H](O[Si](c2ccccc2)(c2ccccc2)C(C)(C)C)C[C@]2(C)CC3(C[C@]12C)OCC(C)(C)CO3 |  | 15.8 µM | 
CC(C)[Si](OC1CCCC1)(C(C)C)C(C)C | 124 µM | 111 µM | 
C#CC(=O)O[C@H]1C[C@@H]2C[C@H](O[Si](c3ccccc3)(c3ccccc3)C(C)(C)C)C[C@@H]2C1 |  | 9.3 µM | 
C=CCC[C@H]1CC2(OCCO2)[C@@H]2C=CC(=O)[C@H]12 (racemic) | 32 µM | 25.6 µM | 
C[C@@H]1[C@@H]2[C@@H](CC(=O)[C@H]2C)C[C@H]1O[Si](c1ccccc1)(c1ccccc1)C(C)(C)C | 7.4 µM | 14.8 µM | 
O[C@@H]1[C@H]2CCC3(OCCO3)[C@H]2C[C@@H]1O | > 40 µg/mL | > 40 µg/mL | 
C[C@@H]1[C@H](O[Si](c2ccccc2)(c2ccccc2)C(C)(C)C)C[C@]2(C)CC(=O)C[C@]12C |  | 35.7 µM | 
C=CC[C@@H]1[C@H]2[C@H](C)C=C[C@H]2C[C@H]1O[Si](c1ccccc1)(c1ccccc1)C(C)(C)C | > 96 µM | 7.2 µM | 
CC1(C)COC2(C[C@@H]3CC4OC4[C@@H]3C2)OC1 (stereo partly drawn) | > 40 µg/mL | > 40 µg/mL | 
C[C@H]1[C@H](O[Si](c2ccccc2)(c2ccccc2)C(C)(C)C)C[C@]2(C)CC(=O)C[C@]12C |  | 14.3 µM | 
O=C1C=C[C@H]2C(=O)C=C[C@@H]12 | 6 µM | 3 µM | Activity [5]: Active; inhibition [6]: Active; Activity [7]: inactive; IC50 [8]: 3 µM; Activity [9]: Active; Activity [10]: Active; Activity [11]: Active; Activity [12]: Active
C=CC[C@@H]1[C@@H]2[C@@H](C/C(=N/NS(=O)(=O)c3ccc(C)cc3)[C@H]2C)C[C@H]1O[Si](c1ccccc1)(c1ccccc1)C(C)(C)C | 12.5 µM | > 67 µM | 
